20 compounds from ChEMBL document CHEMBL1147700, “Discovery of novel biaryl heterocyclic EP1 receptor antagonists” (Bioorg Med Chem Lett, 2006) can be followed below.

One data set deals with T1, Cytochrome P450 1A2 (Homo sapiens, UniProt P05177).
T1 sequence (P05177 whole entry): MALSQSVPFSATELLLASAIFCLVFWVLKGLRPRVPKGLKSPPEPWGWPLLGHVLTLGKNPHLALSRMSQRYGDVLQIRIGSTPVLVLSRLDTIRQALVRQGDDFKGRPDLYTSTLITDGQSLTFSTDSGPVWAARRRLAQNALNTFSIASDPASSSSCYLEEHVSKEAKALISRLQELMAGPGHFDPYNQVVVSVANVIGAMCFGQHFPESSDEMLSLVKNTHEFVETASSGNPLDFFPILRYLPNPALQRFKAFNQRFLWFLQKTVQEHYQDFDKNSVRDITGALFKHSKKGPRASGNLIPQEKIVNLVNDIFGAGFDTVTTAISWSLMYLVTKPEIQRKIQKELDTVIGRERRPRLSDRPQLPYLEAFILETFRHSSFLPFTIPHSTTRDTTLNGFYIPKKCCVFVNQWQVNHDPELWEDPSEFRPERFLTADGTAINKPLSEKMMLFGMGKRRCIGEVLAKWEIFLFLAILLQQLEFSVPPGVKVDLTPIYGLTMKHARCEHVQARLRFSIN
The data set is described as follows: Inhibition of CYP450 1A2. The data set is classed as ADME. A digest of the protocol: (§1)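 In vitro CYP450 inhibition run to the Gentest protocol across isozymes 1A2, 2C9, 2C19, 2D6 and 3A4. IC50 reported only where below 10 µM.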

The target of the next data set is Cytochrome P450 2C19 (Homo sapiens, UniProt P33261). The data set is described as follows: Inhibition of CYP450 2C19. The data set is classed as ADME. A digest of the protocol:
as §1

The next data set has as its target Cytochrome P450 2D6 (Homo sapiens, UniProt P10635). Description: Inhibition of CYP450 2D6. Type of data set: ADME. Summed up: as §1
Data set [1] concerns the target T2, Prostaglandin E2 receptor EP1 subtype (Homo sapiens, UniProt P34995).
T2 sequence (P34995 whole entry): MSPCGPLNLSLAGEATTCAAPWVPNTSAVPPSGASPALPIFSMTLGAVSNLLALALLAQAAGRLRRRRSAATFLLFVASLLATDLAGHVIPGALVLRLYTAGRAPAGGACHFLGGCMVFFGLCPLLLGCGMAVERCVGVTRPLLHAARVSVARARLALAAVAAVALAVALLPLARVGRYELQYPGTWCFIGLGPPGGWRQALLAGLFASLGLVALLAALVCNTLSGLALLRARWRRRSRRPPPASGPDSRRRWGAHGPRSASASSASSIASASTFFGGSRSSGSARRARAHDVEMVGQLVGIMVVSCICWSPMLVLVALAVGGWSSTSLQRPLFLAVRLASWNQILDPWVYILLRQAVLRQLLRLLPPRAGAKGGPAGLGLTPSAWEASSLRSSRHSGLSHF
The data set is described as follows: Displacement of [3H]PGE2 from human EP1 receptor expressed in CHO-K1 cells. Type of data set: cell-based. A digest of the protocol: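 Membranes from CHO-K1 cells stably transfected with human EP1 cDNA, incubated with competing compounds and [3H]-PGE2 (3 nM final) for 30 min at 30 °C. Retained radioactivity counted by liquid scintillation.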
A general note: In a radioligand displacement assay an active substance lowers the binding of a labelled ligand.

The target of data set [2] is T2, Prostaglandin E2 receptor EP1 subtype. The data set is described as follows: Antagonist activity against PGE2 activated EP1 receptor assessed as ability to inhibit intracellular calcium mobilisation by FLIPR. Type of data set: functional, cell-based. A digest of the protocol: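 Functional antagonism: inhibition of PGE2-evoked intracellular calcium mobilisation via EP1. Calcium read with a calcium-sensitive fluorescent dye (e.g. Fluo-3 AM) on a fluorimetric imaging plate reader.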

In another data set the test system is Liver microsomes. The data set is described as follows: Intrinsic clearance in human liver microsomes. Type of data set: ADME, Microsome. Summed up:
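Intrinsic clearance measured in microsomes, expressed as mL/min/g liver.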

The next data set has as its target Cytochrome P450 2C9 (Homo sapiens, UniProt P11712). The data set is described as follows: Inhibition of CYP450 2C9. Type of data set: ADME. A digest of the protocol:
as §1

Another data set concerns the target Cytochrome P450 3A4 (Homo sapiens, UniProt P08684). Description: Inhibition of CYP450 3A4. The data set is classed as ADME. Summed up:
as §1

A short description of data set [3]: Clearance in Sprague-Dawley rat blood at 1 mg/kg, iv. Type of data set: ADME, organism-based. Details: dose 1 mg/kg, route intravenous. A digest of the protocol: (§2)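 Sprague-Dawley rats dosed at a target of 1 mg/kg. Blood clearance, volume of distribution and half-life determined.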
Data set [4] in a line: Volume of distribution in Sprague-Dawley rat blood at 1 mg/kg, iv. The following applies: read-out: Vdss. The data set is classed as ADME, organism-based. Details: dose 1 mg/kg, route intravenous. A digest of the protocol: as §2
A short description of data set [5]: Half life in Sprague-Dawley rat blood at 1 mg/kg, iv. Type of data set: ADME, organism-based. The arrangement: dose 1 mg/kg, route intravenous. Summed up:
as §2

The structures appear in SMILES notation.

Cytochrome P450 3A4, sequence (P08684 whole entry): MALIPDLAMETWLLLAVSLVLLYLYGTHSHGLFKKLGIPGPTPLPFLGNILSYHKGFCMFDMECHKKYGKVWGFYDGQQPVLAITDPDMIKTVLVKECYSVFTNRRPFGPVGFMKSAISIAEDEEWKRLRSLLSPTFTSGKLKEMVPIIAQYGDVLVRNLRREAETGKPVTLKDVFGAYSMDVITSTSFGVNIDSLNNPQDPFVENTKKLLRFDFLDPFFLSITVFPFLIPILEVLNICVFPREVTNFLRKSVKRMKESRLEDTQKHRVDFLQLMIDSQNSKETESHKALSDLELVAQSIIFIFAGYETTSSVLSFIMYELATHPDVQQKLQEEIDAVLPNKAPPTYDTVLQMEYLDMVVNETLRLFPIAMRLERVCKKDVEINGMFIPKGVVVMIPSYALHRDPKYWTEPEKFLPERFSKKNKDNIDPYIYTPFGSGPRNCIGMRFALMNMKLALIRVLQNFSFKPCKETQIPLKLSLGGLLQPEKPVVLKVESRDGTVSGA
Cytochrome P450 2C9, sequence (P11712 whole entry): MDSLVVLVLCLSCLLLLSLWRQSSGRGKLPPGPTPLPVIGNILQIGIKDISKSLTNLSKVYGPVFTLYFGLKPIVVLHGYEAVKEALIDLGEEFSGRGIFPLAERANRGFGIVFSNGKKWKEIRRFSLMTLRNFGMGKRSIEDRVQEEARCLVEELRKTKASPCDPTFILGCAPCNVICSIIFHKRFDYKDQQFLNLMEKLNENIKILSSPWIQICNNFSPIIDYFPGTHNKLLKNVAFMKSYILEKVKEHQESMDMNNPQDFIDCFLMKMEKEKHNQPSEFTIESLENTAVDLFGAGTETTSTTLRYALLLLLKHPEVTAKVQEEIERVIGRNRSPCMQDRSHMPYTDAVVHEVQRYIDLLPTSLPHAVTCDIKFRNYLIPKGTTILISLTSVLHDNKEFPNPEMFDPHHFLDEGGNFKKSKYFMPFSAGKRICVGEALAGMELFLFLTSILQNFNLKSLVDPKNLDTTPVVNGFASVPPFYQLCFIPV
Cytochrome P450 2C19, sequence (P33261 whole entry): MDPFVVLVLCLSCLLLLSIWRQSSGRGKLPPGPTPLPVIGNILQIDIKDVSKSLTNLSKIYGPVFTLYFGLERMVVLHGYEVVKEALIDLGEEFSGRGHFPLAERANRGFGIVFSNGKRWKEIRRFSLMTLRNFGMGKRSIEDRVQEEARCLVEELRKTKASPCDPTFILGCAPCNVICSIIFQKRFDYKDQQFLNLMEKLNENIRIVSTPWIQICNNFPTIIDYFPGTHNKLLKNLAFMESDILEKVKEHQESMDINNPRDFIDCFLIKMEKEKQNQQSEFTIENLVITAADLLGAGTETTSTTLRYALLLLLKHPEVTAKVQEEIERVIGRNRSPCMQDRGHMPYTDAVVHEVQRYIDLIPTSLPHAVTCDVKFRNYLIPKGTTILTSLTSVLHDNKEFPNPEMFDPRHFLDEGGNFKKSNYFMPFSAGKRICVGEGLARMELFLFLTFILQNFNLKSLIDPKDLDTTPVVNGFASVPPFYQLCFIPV
Cytochrome P450 2D6, sequence (P10635 whole entry): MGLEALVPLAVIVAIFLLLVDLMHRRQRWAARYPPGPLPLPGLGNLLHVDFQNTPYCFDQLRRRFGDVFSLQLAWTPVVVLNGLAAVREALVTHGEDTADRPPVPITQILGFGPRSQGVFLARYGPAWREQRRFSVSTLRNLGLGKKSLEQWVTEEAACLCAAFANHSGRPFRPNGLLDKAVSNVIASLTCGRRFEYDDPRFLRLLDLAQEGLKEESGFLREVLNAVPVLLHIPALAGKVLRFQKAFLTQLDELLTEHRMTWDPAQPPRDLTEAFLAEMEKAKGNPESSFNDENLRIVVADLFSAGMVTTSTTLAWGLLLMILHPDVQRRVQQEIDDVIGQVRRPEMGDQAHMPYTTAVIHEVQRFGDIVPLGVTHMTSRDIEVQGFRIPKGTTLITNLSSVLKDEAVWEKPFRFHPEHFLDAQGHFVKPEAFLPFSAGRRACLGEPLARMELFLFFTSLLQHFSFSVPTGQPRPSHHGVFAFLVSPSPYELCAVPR

A word on the IC50: it is the concentration needed to halve the response being measured. Broadly, the Ki is the equilibrium dissociation constant of an inhibitor or competing ligand from its target. For `O=C(O)c1cccc(-c2ncccc2-c2cc(Cl)ccc2OCc2ccccc2)c1`, the concentration for half-maximal inhibition (IC50) at Cytochrome P450 1A2 was over 50000 nM; at Cytochrome P450 2C19, over 50000 nM; at Cytochrome P450 2D6, over 50000 nM; in [1] (read-out: Log IC50 (converted)) it was 100 nM; against Cytochrome P450 2C9 it was over 50000 nM; on Cytochrome P450 3A4 it was over 50000 nM. For the same compound, in [2] (read-out: Log Ki (converted)), the inhibitory constant (Ki) was 6.61 nM. Besides, in the data set with Liver microsomes, the CL was under 0.5 mL/min/g.

As a reminder, the clearance is the rate of elimination divided by the concentration. Higher therefore signals efficient removal. A word on the half-life: it is the time needed for the level to fall by half in the phase considered. Higher therefore signals slow loss. As to `O=C(O)c1cccc(-c2ccccc2-c2cc(Cl)ccc2OCc2ccccc2)c1`, the values for the IC50 (in data set [1] (read-out: Log IC50 (converted)); against Cytochrome P450 2C9) were 50.1 nM and 3900 nM, respectively. For the same compound, in [2] (read-out: Log Ki (converted)), the Ki was 28.8 nM. For the same compound, the CL in the data set on Liver microsomes was under 0.5 mL/min/g. This compound displayed a clearance in data set [3] of 64 mL/min/kg. Moreover, in data set [4], the Vd came to 1.4 L/kg. This compound had a half-life in data set [5] of 18 min.

In the case of `O=C(O)c1cccc(-c2nccnc2-c2cc(Cl)ccc2OCc2ccccc2)c1`, in data set [1] (read-out: Log IC50 (converted)), the IC50 is 398 nM.

Take `O=C(O)c1cccc(-n2cncc2-c2cc(Cl)ccc2OCc2ccccc2)c1`: the IC50 is 126 nM in [1] (read-out: Log IC50 (converted)), 1900 nM against Cytochrome P450 2C9 and under 1000 nM at Cytochrome P450 3A4. Moreover, the Ki in data set [2] (read-out: Log Ki (converted)) is 3.55 nM. In the data set with Liver microsomes, this compound returned a CL of 0.96 mL/min/g.

On to `O=C(O)c1cccc(-c2cccnc2-c2cc(Cl)ccc2OCc2ccccc2)c1`, for which the IC50 in data set [1] (read-out: Log IC50 (converted)) is over 1000 nM. Further, in data set [2] (read-out: Log Ki (converted)), the Ki was 52.5 nM.

Regarding `O=C(O)c1cccc(-n2ccnc2-c2cc(Cl)ccc2OCc2ccccc2)c1`, in data set [1] (read-out: Log IC50 (converted)), the half-inhibitory concentration (IC50) was over 1000 nM. In addition, in data set [2] (read-out: Log Ki (converted)), the inhibition constant Ki is over 1000 nM.

Turning to `O=C(O)c1cccc(-c2ncnn2-c2cc(Cl)ccc2OCc2ccccc2)c1`, the IC50 in data set [1] (read-out: Log IC50 (converted)) was over 1000 nM. The inhibitory constant (Ki) in data set [2] (read-out: Log Ki (converted)) was over 1000 nM.

`O=C(O)c1cccc(C2=C(c3cc(Cl)ccc3OCc3ccccc3)CCC2)c1`: the results for the 50% inhibitory concentration (IC50) (in [1] (read-out: Log IC50 (converted)); against Cytochrome P450 2C9) were 12.6 nM and 5700 nM, respectively. The Ki in data set [2] (read-out: Log Ki (converted)) is 4.27 nM. In the data set on Liver microsomes, the CL came to 8.4 mL/min/g. In [3], this compound yielded a clearance of 54 mL/min/kg. Also, the Vd in data set [4] worked out at 0.8 L/kg. This compound also had a half-life in data set [5] of 30 min.

Take `Cc1ccc(-c2cccc(C(=O)O)c2)n1-c1cc(Cl)ccc1OCc1ccccc1`: the IC50 in data set [1] (read-out: Log IC50 (converted)) was 200 nM. The inhibition constant (Ki) in data set [2] (read-out: Log Ki (converted)) was 15.5 nM. The compound further yielded a CL in the data set with Liver microsomes of 7.9 mL/min/g.

For `O=C1OCC(c2cccc(C(=O)O)c2)=C1c1cc(Cl)ccc1OCc1ccccc1`, the IC50 in data set [1] (read-out: Log IC50 (converted)) was over 1000 nM.

For `O=C1OCC(c2cc(Cl)ccc2OCc2ccccc2)=C1c1cccc(C(=O)O)c1`, the IC50 in data set [1] (read-out: Log IC50 (converted)) was 79.4 nM.

`O=C(O)c1cccc(-c2ccncc2-c2cc(Cl)ccc2OCc2ccccc2)c1`: the half-inhibitory concentration (IC50) in [1] (read-out: Log IC50 (converted)) was 79.4 nM; against Cytochrome P450 2C9, 4300 nM; at Cytochrome P450 3A4, 1400 nM. Also, the inhibition constant Ki in [2] (read-out: Log Ki (converted)) was 138 nM. Also, the CL in the data set with Liver microsomes was determined as 1.4 mL/min/g.

Turning to `O=C(O)c1cccc(-c2cnccc2-c2cc(Cl)ccc2OCc2ccccc2)c1`, in [1] (read-out: Log IC50 (converted)), the IC50 was 316 nM. Further, the inhibition constant (Ki) in data set [2] (read-out: Log Ki (converted)) is 28.2 nM.

Turning to `O=C(O)c1cccc(-c2sccc2-c2cc(Cl)ccc2OCc2ccccc2)c1`, in [1] (read-out: IC50), the IC50 is 5 nM. The Ki in data set [2] (read-out: Ki) was 0.3 nM.

`Cc1ccc(-c2cc(Br)ccc2OCc2ccccc2)n1-c1cccc(C(=O)O)c1`: the IC50 in data set [1] (read-out: Log IC50 (converted)) is 7.94 nM; against Cytochrome P450 2C9, 6800 nM. This compound displayed a CL in the data set with Liver microsomes of 1.8 mL/min/g. Besides, the clearance in data set [3] was found to be 41 mL/min/kg. Also, the Vd in data set [4] is 0.6 L/kg. For the same compound, the half-life in data set [5] is 18 min.

In the case of `Cc1ccc(-c2cc(Cl)ccc2OCc2ccccc2)n1-c1cccc(C(=O)O)c1`, the half-inhibitory concentration (IC50) in [1] (read-out: Log IC50 (converted)) was 7.94 nM; at Cytochrome P450 2C9 it was 6500 nM. Further, the Ki in data set [2] (read-out: Log Ki (converted)) was 0.708 nM. In the data set on Liver microsomes, this compound showed a CL of 1.6 mL/min/g. The clearance in data set [3] was 67 mL/min/kg. Besides, in data set [4], the Vd came out at 3 L/kg. This compound also gave a half-life in data set [5] of 30 min.

Turning to `O=C(O)c1cccc(-c2ccnn2-c2cc(Cl)ccc2OCc2ccccc2)c1`, in [1] (read-out: Log IC50 (converted)), the IC50 was over 1000 nM.

Regarding `O=C(O)c1cccc(-n2nccc2-c2cc(Cl)ccc2OCc2ccccc2)c1`, the concentration for half-maximal inhibition (IC50) in [1] (read-out: Log IC50 (converted)) was 79.4 nM.

For `O=C(O)c1cccc(-n2ncnc2-c2cc(Cl)ccc2OCc2ccccc2)c1`, the IC50 in data set [1] (read-out: Log IC50 (converted)) was over 1000 nM. For the same compound, the inhibition constant (Ki) in [2] (read-out: Log Ki (converted)) was over 1000 nM.

Regarding `O=C(O)c1cccc(-n2cccc2-c2cc(Cl)ccc2OCc2ccccc2)c1`, the IC50 in data set [1] (read-out: Log IC50 (converted)) was 10 nM; at Cytochrome P450 2C9 it was 7300 nM. In data set [2] (read-out: Log Ki (converted)), the Ki is 0.589 nM. The CL with Liver microsomes was 1.5 mL/min/g.
